# Experimental data taken from ChEMBL document CHEMBL1123415, “Benzo[a]carbazole derivatives. Synthesis, estrogen receptor binding affinities, and mammary tumor inhibiting activity” (1986).
# Where “and” joins values, the source holds several entries; their conditions need not be identical. Equal values may be shown once.
# Columns and labels:
# [1] = biological target: T1, Estrogen receptor (Mus musculus) (UniProt O08537+P19785); assay: Uterotrophic activity in mice as uterus dry weight (mg)/body weight (g) *100 at 0.2 ug; format: functional, tissue-based
# T1 sequence (O08537 whole entry, looked up): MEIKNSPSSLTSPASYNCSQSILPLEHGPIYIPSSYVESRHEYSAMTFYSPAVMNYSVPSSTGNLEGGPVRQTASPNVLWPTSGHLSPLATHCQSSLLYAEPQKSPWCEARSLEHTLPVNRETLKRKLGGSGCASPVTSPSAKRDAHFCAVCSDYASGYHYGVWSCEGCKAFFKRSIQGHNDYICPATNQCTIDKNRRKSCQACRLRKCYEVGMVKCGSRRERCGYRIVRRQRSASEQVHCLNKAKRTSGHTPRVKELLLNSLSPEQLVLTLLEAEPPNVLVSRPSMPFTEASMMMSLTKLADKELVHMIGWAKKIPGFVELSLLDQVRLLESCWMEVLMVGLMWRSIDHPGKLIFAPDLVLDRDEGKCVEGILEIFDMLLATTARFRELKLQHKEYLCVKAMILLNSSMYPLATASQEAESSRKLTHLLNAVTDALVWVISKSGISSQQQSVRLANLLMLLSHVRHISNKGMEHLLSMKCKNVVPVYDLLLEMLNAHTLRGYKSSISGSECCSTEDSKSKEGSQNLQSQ
# T1 sequence (P19785 whole entry, looked up): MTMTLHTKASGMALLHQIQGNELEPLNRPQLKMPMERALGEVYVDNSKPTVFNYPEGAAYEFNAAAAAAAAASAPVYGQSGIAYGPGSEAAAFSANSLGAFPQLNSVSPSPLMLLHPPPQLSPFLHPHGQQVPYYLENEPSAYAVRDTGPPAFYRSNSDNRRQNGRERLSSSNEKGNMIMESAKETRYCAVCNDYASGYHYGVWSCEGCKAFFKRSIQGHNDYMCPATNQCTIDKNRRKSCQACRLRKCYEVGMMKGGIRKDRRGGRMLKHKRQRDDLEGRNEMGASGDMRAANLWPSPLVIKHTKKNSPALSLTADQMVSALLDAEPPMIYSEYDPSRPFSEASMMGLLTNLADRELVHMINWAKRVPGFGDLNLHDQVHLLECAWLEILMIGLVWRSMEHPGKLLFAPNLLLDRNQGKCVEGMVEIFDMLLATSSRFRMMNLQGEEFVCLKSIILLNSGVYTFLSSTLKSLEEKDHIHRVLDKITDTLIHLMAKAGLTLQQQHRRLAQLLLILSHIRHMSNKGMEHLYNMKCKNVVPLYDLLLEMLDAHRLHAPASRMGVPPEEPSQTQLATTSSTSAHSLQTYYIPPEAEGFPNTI
# Summary of the method: (§1)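 Immature 19-day-old female NMRI mice, 10 per group. Compound in olive oil injected sc on 3 consecutive days, dose per animal; vehicle-only controls, estrone as reference. Killed 24 h after last injection. Uteri fixed in Bouin solution, dried at 100 °C for 24 h. Value = uterine dry weight (mg)/body weight (g) ×100, mean of 10 animals ± SD.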
# [2] = biological target: T1, Estrogen receptor (Mus musculus); assay: Uterotrophic activity in mice as uterus dry weight (mg)/body weight (g) *100 at 1 ug; format: functional, tissue-based; summary of the method: as §1
# [3] = biological target: T1, Estrogen receptor (Mus musculus); assay: Uterotrophic activity in mice as uterus dry weight (mg)/body weight (g) *100 at 25 ug; format: functional, tissue-based; summary of the method: as §1
# [4] = biological target: T1, Estrogen receptor (Mus musculus); assay: Uterotrophic activity in mice as uterus dry weight (mg)/body weight (g) *100 at 5 ug; format: functional, tissue-based; summary of the method: as §1
# [5] = biological target: T1, Estrogen receptor (Mus musculus); assay: Uterotrophic activity in mice as uterus dry weight (mg)/body weight (g) *100 at 125 ug; format: functional, tissue-based; summary of the method: as §1
# Rattus norvegicus [6] = organism: Rattus norvegicus; assay: Change in DMBA-induced mammary tumor area in rats after 28 day therapy at 4 mg dose (experiment-1); format: functional
# Summary of the method: (§2)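 Female Sprague–Dawley rats given a single 20 mg DMBA dose by gavage in 1 mL olive oil at 50 days old. Randomized once tumor area per animal exceeded 140 mm². Compound given sc in olive oil (1 mL/kg), dose per kg, once daily Monday–Thursday, double dose Friday. Tumor area from caliper measurement of two perpendicular axes, twice weekly. Significance by Wilcoxon–Mann–Whitney U test.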
# Rattus norvegicus [7] = organism: Rattus norvegicus; assay: Change in DMBA-induced mammary tumor area in rats after 28 day therapy at 1 mg dose (experiment-1); format: functional; summary of the method: as §2
# Rattus norvegicus [8] = organism: Rattus norvegicus; assay: Complete remission of DMBA-induced mammary tumors in rats at 1 mg dose; format: functional; summary of the method: as §2
# Rattus norvegicus [9] = organism: Rattus norvegicus; assay: Partial remission of DMBA-induced mammary tumors in rats at 1 mg dose; format: functional; summary of the method: as §2
# Rattus norvegicus [10] = organism: Rattus norvegicus; assay: Complete remission of DMBA-induced mammary tumors in rats at 4 mg dose; format: functional; summary of the method: as §2
# Rattus norvegicus [11] = organism: Rattus norvegicus; assay: Partial remission of DMBA-induced mammary tumors in rats at 4 mg dose; format: functional; summary of the method: as §2
# Rattus norvegicus [12] = organism: Rattus norvegicus; assay: Percentage progressive DMBA-induced mammary tumors in rats at 1 mg dose (experiment-1); format: functional; summary of the method: as §2
# Rattus norvegicus [13] = organism: Rattus norvegicus; assay: Percentage static unchanged DMBA-induced mammary tumors in rats at 1 mg dose (experiment-1); format: functional; summary of the method: as §2
# Rattus norvegicus [14] = organism: Rattus norvegicus; assay: Percentage progressive DMBA-induced mammary tumors in rats at 4 mg dose (experiment-1); format: functional; summary of the method: as §2
# Rattus norvegicus [15] = organism: Rattus norvegicus; assay: Percentage static unchanged DMBA-induced mammary tumors in rats at 4 mg dose (experiment-1); format: functional; summary of the method: as §2
# Rattus norvegicus [16] = organism: Rattus norvegicus; assay: Final tumor number in DMBA-induced tumor bearing rats at 1 mg dose (experiment-1); format: functional; summary of the method: as §2
# Rattus norvegicus [17] = organism: Rattus norvegicus; assay: Final tumor number in DMBA-induced tumor bearing rats at 4 mg dose (experiment-1); format: functional; summary of the method: as §2
# Rattus norvegicus [18] = organism: Rattus norvegicus; assay: Initial tumor number in DMBA-induced tumor bearing rats at 1 mg dose (experiment-1); format: functional; summary of the method: as §2
# Rattus norvegicus [19] = organism: Rattus norvegicus; assay: Initial tumor number in DMBA-induced tumor bearing rats at 4 mg dose (experiment-1); format: functional; summary of the method: as §2
# [20] = biological target: Estrogen receptor (Bos taurus) (UniProt Q9XSB5+P49884); assay: Evaluated for relative binding affinity (RBA) for calf uterine estrogen receptor; format: protein assay
# Summary of the method: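 Calf uterine cytosol (105000g supernatant; final protein 3 mg/mL) in Tris-EDTA-azide buffer pH 7.5. Incubated with 5 nM [³H]estradiol and competitor (10⁻⁹–10⁻⁴ M) for 18 h at 4 °C. Free ligand removed with dextran-coated charcoal, bound counted by scintillation. Nonspecific binding measured with 5 μM estradiol. RBA = estradiol/competitor molar ratio at 50% displacement ×100.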
# MCF7 [21] = assay: Inhibition of [3H]thymidine incorporation into hormone sensitive MCF-7 human breast cancer cells at 10e-5 M; format: functional
# Summary of the method: (§3)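 MCF-7 cells kept two weeks in medium with 5% charcoal-treated calf serum, 37 °C, 5% CO₂. About 2×10⁴ cells per well; compound added next day in 0.1% ethanol, ethanol-only controls, medium changed on day 4. Cells counted on day 7 by Coulter counter; [³H]thymidine 1 μCi/well for 2 h. Mean of six dishes.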
# MCF7 [22] = assay: Inhibition of [3H]thymidine incorporation into hormone sensitive MCF-7 human breast cancer cells at 10e-6 M; format: functional; summary of the method: as §3
# MCF7 [23] = assay: Percentage cell number change as treated/control in hormone sensitive MCF-7 cell proliferation assay at 10e-6 M or 10e-5 M; format: functional, Homo sapiens; summary of the method: as §3
# MCF7 [24] = assay: Percentage [3H]thymidine incorporation treated/control in hormone sensitive MCF-7 cell proliferation assay at 10e-5 M or 10e-6 M; format: functional, Homo sapiens; summary of the method: as §3
# Rattus norvegicus [25] = organism: Rattus norvegicus; assay: (§4) Change in DMBA-induced mammary tumor area in rats after 28 day therapy at 3 mg dose (experiment-1); format: functional; summary of the method: as §2
# Rattus norvegicus [26] = organism: Rattus norvegicus; assay: Complete remission of DMBA-induced mammary tumors in rats at 3 mg dose; format: functional; summary of the method: as §2
# Rattus norvegicus [27] = organism: Rattus norvegicus; assay: Partial remission of DMBA-induced mammary tumors in rats at 3 mg dose; format: functional; summary of the method: as §2
# Rattus norvegicus [28] = organism: Rattus norvegicus; assay: Percentage progressive DMBA-induced mammary tumors in rats at 3 mg dose (experiment-1); format: functional; summary of the method: as §2
# Rattus norvegicus [29] = organism: Rattus norvegicus; assay: Percentage static unchanged DMBA-induced mammary tumors in rats at 3 mg dose (experiment-1); format: functional; summary of the method: as §2
# Rattus norvegicus [30] = organism: Rattus norvegicus; assay: Final tumor number in DMBA-induced tumor bearing rats at 3 mg dose (experiment-1); format: functional; summary of the method: as §2
# Rattus norvegicus [31] = organism: Rattus norvegicus; assay: Initial tumor number in DMBA-induced tumor bearing rats at 3 mg dose (experiment-1); format: functional; summary of the method: as §2
# Rattus norvegicus [32] = organism: Rattus norvegicus; assay: as §4; format: functional; summary of the method: as §2; remark: listed apart in the source
# MCF7 [33] = assay: Reduction of cell number of hormone sensitive MCF-7 human breast cancer cells at 10e-5 M
# MCF7 [34] = assay: Reduction of cell number of hormone sensitive MCF-7 human breast cancer cells at 10e-6 M
# Rattus norvegicus [35] = organism: Rattus norvegicus; assay: (§5) Change in DMBA-induced mammary tumor area in rats after 28 day therapy at 4 mg dose (experiment-2); format: functional; summary of the method: as §2
# Rattus norvegicus [36] = organism: Rattus norvegicus; assay: as §5; format: functional; summary of the method: as §2; remark: listed apart in the source
# Rattus norvegicus [37] = organism: Rattus norvegicus; assay: Final tumor number in DMBA-induced tumor bearing rats at 4 mg dose (experiment-2); format: functional; summary of the method: as §2
# Rattus norvegicus [38] = organism: Rattus norvegicus; assay: Initial tumor number in DMBA-induced tumor bearing rats at 4 mg dose (experiment-2); format: functional; summary of the method: as §2
# Rattus norvegicus [39] = organism: Rattus norvegicus; assay: Change in DMBA-induced tumor area in rats after 28 day therapy at 1 mg dose (experiment-1); format: functional; summary of the method: as §2
# [40] = biological target: T1, Estrogen receptor (Mus musculus); settings: Uterus
# [41] = biological target: T1, Estrogen receptor (Mus musculus); settings: Uterus; remark: listed apart in the source
# [42] = biological target: T1, Estrogen receptor (Mus musculus); settings: Uterus; remark: listed apart in the source
# [43] = biological target: T1, Estrogen receptor (Mus musculus); settings: Uterus; remark: listed apart in the source
structure (smiles),measurement,setting,value
CCn1c2c(c3cc(OC(C)=O)ccc31)CCc1cc(OC(C)=O)ccc1-2,Effect,[1],15.3
same,Effect,[2],19.6
same,Effect,[3],23.6
same,Effect,[4],18.4
same,Effect,[5],25.4
same,Change in tumor area,Rattus norvegicus [6],230%
same,Change in tumor area,Rattus norvegicus [7],179%
same,Effect,Rattus norvegicus [8],9%
same,Effect,Rattus norvegicus [9],7%
same,Effect,Rattus norvegicus [10],10%
same,Effect,Rattus norvegicus [11],6%
same,Effect,Rattus norvegicus [12],49%
same,Effect,Rattus norvegicus [13],35%
same,Effect,Rattus norvegicus [14],61%
same,Effect,Rattus norvegicus [15],23%
same,No. of new tumors,Rattus norvegicus [16],21
same,No. of new tumors,Rattus norvegicus [17],24
same,No. of tumors,Rattus norvegicus [18],22
same,No. of tumors,Rattus norvegicus [19],24
CCn1c2c(c3ccc(O)cc31)CCc1ccccc1-2,relative binding affinity (RBA),[20],0.8
CCn1c2ccc(O)cc2c2ccc3ccc(O)cc3c21,relative binding affinity (RBA),[20],0.08
CCn1c2c(c3ccc(O)cc31)CCc1cc(O)ccc1-2,relative binding affinity (RBA),[20],30
CCn1c2cc(OC(C)=O)ccc2c2ccc3cc(OC(C)=O)ccc3c21,Effect,[1],21.6
same,Effect,[2],28.5
same,Effect,[3],38.7
same,Effect,[4],38.5
same,Effect,[5],46
CC/C(=C(\c1ccccc1)c1ccc(OCCN(C)C)cc1)c1ccccc1 [TAMOXIFEN],Activity,MCF7 [21],80
same,Activity,MCF7 [22],1850
same,T/C,MCF7 [23],2% and 12%
same,T/C,MCF7 [24],0% and 6%
same,Change in tumor area,Rattus norvegicus [25],136%
same,Effect,Rattus norvegicus [26],22%
same,Effect,Rattus norvegicus [27],7%
same,Effect,Rattus norvegicus [28],44%
same,Effect,Rattus norvegicus [29],27%
same,No. of new tumors,Rattus norvegicus [30],24
same,No. of tumors,Rattus norvegicus [31],31
same,Change in tumor area,Rattus norvegicus [32],-57%
same,cell number,MCF7 [33],2000
same,cell number,MCF7 [34],4800
CCn1c2c(c3ccc(O)cc31)CCc1ccc(O)cc1-2,relative binding affinity (RBA),[20],9.7
CCn1c2c(c3ccccc31)CCc1cc(O)ccc1-2,relative binding affinity (RBA),[20],1.8
CCn1c2c(c3cc(O)ccc31)CCc1ccccc1-2,relative binding affinity (RBA),[20],0.06
CCn1c2c(c3cc(O)ccc31)CCc1cc(O)ccc1-2,relative binding affinity (RBA),[20],13
same,Activity,MCF7 [21],760
same,Activity,MCF7 [22],25840
same,cell number,MCF7 [33],4600
same,cell number,MCF7 [34],28200
CCn1c2c(c3ccc(O)cc31)CCc1c(O)cccc1-2,relative binding affinity (RBA),[20],1.3
CCCCn1c2c(c3ccc(O)cc31)CCc1cc(O)ccc1-2,relative binding affinity (RBA),[20],9.5
CCn1c2ccc(OC(C)=O)cc2c2ccc3cc(OC(C)=O)ccc3c21,Effect,[1],12
same,Effect,[2],13.7
same,Effect,[3],15.1
same,Effect,[4],14.4
same,Effect,[5],18.1
same,Effect,Rattus norvegicus [8],3%
same,Effect,Rattus norvegicus [9],8%
same,Effect,Rattus norvegicus [10],6%
same,Effect,Rattus norvegicus [11],10%
same,Change of tumor area,Rattus norvegicus [35],561%
same,Change of tumor area,Rattus norvegicus [36],111%
same,Effect,Rattus norvegicus [12],70%
same,Effect,Rattus norvegicus [13],19%
same,Effect,Rattus norvegicus [14],59%
same,Effect,Rattus norvegicus [15],25%
same,No. of new tumors,Rattus norvegicus [16],41
same,No. of new tumors,Rattus norvegicus [37],45
same,No. of tumors,Rattus norvegicus [18],22
same,No. of tumors,Rattus norvegicus [38],23
same,Median,Rattus norvegicus [39],493%
same,Range,Rattus norvegicus [39],-29%
C[C@]12CC[C@@H]3c4ccc(O)cc4CC[C@H]3[C@@H]1CCC2=O,Effect,[40],48.6
same,Effect,[41],46.9
same,Effect,[42],42.5
same,Effect,[43],46.9
CCCn1c2c(c3ccc(O)cc31)CCc1cc(O)ccc1-2,relative binding affinity (RBA),[20],38
